The text below walks through data of ChEMBL document CHEMBL1153755, “Convenient synthesis and antimicrobial evaluation of some novel 2-substituted-3-methylbenzofuran derivatives” (2009).

As usually defined, the MIC is the least concentration at which growth counts as inhibited.

What all share (format): functional
The test system of experiment [1] is Staphylococcus aureus. Nature of the experiment: Antibacterial activity against Staphylococcus aureus at 100 ug after 24 to 48 hrs by diffusion agar technique. The conditions noted are these: read-out: IZ. An outline of the steps: (§1)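 Hole-plate agar diffusion on nutrient agar (pH 6.2) seeded with the bacterial isolate (RCMB collection). 1 cm wells hold 100 μL of compound at 5 mg/ml in DMSO; DMSO-filled wells serve as controls. Plates are held 1 h at 4 °C, then incubated at 37 °C. Inhibition zone diameter is read after 24-48 h. Amoxicilline is the reference.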

Experiment [2] relates to Penicillium italicum. As to the kind of experiment: Antifungal activity against Penicillium italicum at 100 ug after 24 to 48 hrs by diffusion agar technique. The following applies: read-out: IZ. An outline of the steps: (§2)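 Fungal isolates (RCMB collection) are seeded into malt extract agar (pH 5.4) and tested by hole-plate diffusion. Each 1 cm well receives 100 μL of a 5 mg/ml DMSO solution, with DMSO as control. Plates sit 1 h at 4 °C, then incubate at 28 °C. Zone diameter is measured after 24-48 h. Terbinafin is the standard.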

The subject of experiment [3] is Aspergillus fumigatus. As to the kind of experiment: Antifungal activity against Aspergillus fumigatus at 100 ug after 24 to 48 hrs by diffusion agar technique. The following applies: read-out: IZ. The essentials:
as §2

The subject of experiment [4] is Aspergillus niger. Nature of the experiment: Antifungal activity against Aspergillus niger at 100 ug after 24 to 48 hrs by diffusion agar technique. The following applies: read-out: IZ. An outline of the steps: as §2
Experiment [5] deals with Bacillus subtilis. As to the kind of experiment: Antibacterial activity against Bacillus subtilis at 100 ug after 24 to 48 hrs by diffusion agar technique. The conditions noted are these: read-out: IZ. The essentials: as §1
The subject of experiment [6] is Aspergillus niger. As to the kind of experiment: Antimicrobial activity against Aspergillus niger by serial dilution technique.
Experiment [7] deals with Syncephalastrum racemosum. As to the kind of experiment: Antifungal activity against Syncephalastrum racemosum at 100 ug after 24 to 48 hrs by diffusion agar technique. The conditions noted are these: read-out: IZ. The essentials: as §2
For experiment [8], the system named is Candida albicans. Nature of the experiment: Antifungal activity against Candida albicans at 100 ug after 24 to 48 hrs by diffusion agar technique. The conditions noted are these: read-out: IZ. The essentials: as §2
Experiment [9] relates to Bacillus subtilis. As to the kind of experiment: Antimicrobial activity against Bacillus subtilis by serial dilution technique.
Experiment [10] concerns Escherichia coli. Nature of the experiment: Antibacterial activity against Escherichia coli at 100 ug after 24 to 48 hrs by diffusion agar technique. The following applies: read-out: IZ. An outline of the steps: as §1
The test system of experiment [11] is Candida albicans. Nature of the experiment: Antimicrobial activity against Candida albicans by serial dilution technique.
For experiment [12], the system named is Staphylococcus aureus. As to the kind of experiment: Antimicrobial activity against Staphylococcus aureus by serial dilution technique.
In experiment [13] the test system is Pseudomonas aeruginosa. As to the kind of experiment: Antibacterial activity against Pseudomonas aeruginosa at 100 ug after 24 to 48 hrs by diffusion agar technique. The conditions noted are these: read-out: IZ. An outline of the steps: as §1
In experiment [14] the test system is Aspergillus fumigatus. Nature of the experiment: Antimicrobial activity against Aspergillus fumigatus by serial dilution technique.
In experiment [15] the test system is Syncephalastrum racemosum. Nature of the experiment: Antimicrobial activity against Syncephalastrum racemosum by serial dilution technique.
The subject of experiment [16] is Penicillium italicum. As to the kind of experiment: Antimicrobial activity against Penicillium italicum by serial dilution technique.

Values after ≈ are worked out from the molar mass of the structure shown.

On to `CCO/C=C(\C#N)C(=O)c1oc2ccccc2c1C`, for which the zone of inhibition at 100 µg/disc in experiment [1] is 13 mm; in experiment [2], 10 mm; in experiment [3], 19 mm; in [4], 18 mm; in [5], 7 mm; in experiment [7], 22 mm. Further, in experiment [8], the zone of inhibition at 100 µg/disc worked out at 10 mm. In [6], this molecule yielded an MIC of 250 mg/L (≈ 979 µM).

`Cc1c(-c2cc(N)n(-c3ccccc3)n2)oc2ccccc12` displayed an MIC in experiment [9] of 250 mg/L (≈ 864 µM). The zone of inhibition at 100 µg/disc turned out to be 4 mm in experiment [1]; 10 mm in experiment [3]; 7 mm in [4]; 5 mm in experiment [10]; 25 mm in experiment [5]; 9 mm in experiment [8].

Turning to `Cc1c(C(=O)/C(C#N)=N/Nc2ccc(Cl)cc2)oc2ccccc12`, the zone of inhibition at 100 µg/disc worked out at 5 mm in experiment [1] and 16 mm in experiment [8]. Moreover, the MIC in experiment [11] turned out to be 250 mg/L (≈ 740 µM).

Turning to `Cc1c(C(=O)NN/C=C(\NNC(=O)c2oc3ccccc3c2C)c2ccccc2)oc2ccccc12`, the zone of inhibition at 100 µg/disc in experiment [1] was found to be 15 mm; in [10], 5 mm; in experiment [13], 6 mm; in [5], 14 mm. This molecule also gave a minimal inhibitory concentration (MIC) in experiment [12] of 500 mg/L (≈ 1040 µM).

Regarding `Cc1c(C(=O)NN/C=C(\NNC(=O)c2oc3ccccc3c2C)c2ccc(Cl)cc2)oc2ccccc12`, in [14], 500 mg/L (≈ 971 µM) was the least that counted as inhibitory (MIC). Moreover, the zone of inhibition at 100 µg/disc in experiment [1] came to 4 mm; in [3], 10 mm; in experiment [4], 5 mm; in experiment [10], 3 mm; in [5], 4 mm; in experiment [7] it was 6 mm.

In the case of `Cc1c(C(=O)/C(C#N)=N/O)oc2ccccc12`, the MIC in experiment [9] worked out at 125 mg/L (≈ 548 µM). Also, the zone of inhibition at 100 µg/disc in experiment [1] was 15 mm; in [3], 8 mm; in experiment [4], 12 mm; in [10], 8 mm; in experiment [5] it was 20 mm; in [8] it was 18 mm.

Turning to `Cc1ccc(N/N=C(\C#N)C(=O)c2oc3ccccc3c2C)cc1`, the zone of inhibition at 100 µg/disc in [1] came out at 4 mm; in experiment [3], 12 mm; in [5], 6 mm; in experiment [8] it was 20 mm. In addition, the MIC in experiment [11] was found to be 50 mg/L (≈ 158 µM).

Consider `Cc1c(-c2n[nH]cc2C#N)oc2ccccc12`, for which the zone of inhibition at 100 µg/disc was 10 mm in [1]; 20 mm in experiment [3]; 6 mm in experiment [4]; 18 mm in [5]; 30 mm in experiment [7]; 12 mm in [8]. For the same molecule, it took 50 mg/L (≈ 224 µM) to inhibit growth in experiment [15] (MIC).

On to `Cc1c(C(=O)NNC(=O)c2oc3ccccc3c2C)oc2ccccc12`, for which the zone of inhibition at 100 µg/disc was 3 mm in experiment [1]; 12 mm in experiment [2]; 4 mm in experiment [3]; 13 mm in experiment [4]; 12 mm in experiment [5]; 18 mm in [7]. Further, in experiment [8], the zone of inhibition at 100 µg/disc came to 6 mm. Moreover, the MIC in experiment [15] and in [16] was 50 mg/L (≈ 144 µM) each time.

For `Cc1c(C(=O)Nc2ccccc2C(=O)O)oc2ccccc12`, the zone of inhibition at 100 µg/disc in [1] was 3 mm; in [2], 13 mm; in [5], 12 mm; in experiment [7], 22 mm. This molecule also gave an MIC in experiment [15] of 250 mg/L (≈ 847 µM).

For the molecule `Cc1c(-c2nc3ccccc3c(=O)o2)oc2ccccc12`, the zone of inhibition at 100 µg/disc in experiment [1] worked out at 4 mm; in experiment [2], 6 mm; in experiment [3], 8 mm; in [4] it was 5 mm; in experiment [13] it was 8 mm; in [5] it was 8 mm. In addition, the results for the zone of inhibition at 100 µg/disc in experiment [7] and in [8] were 18 mm and 7 mm, respectively. The same molecule yielded an MIC in experiment [15] of 250 mg/L (≈ 902 µM).

Turning to `CC1(C)S[C@@H]2[C@H](NC(=O)[C@H](N)c3ccc(O)cc3)C(=O)N2[C@H]1C(=O)O` [AMOXICILLIN], the zone of inhibition at 100 µg/disc is 30 mm in [1], 30 mm in experiment [10], 20 mm in experiment [13] and 25 mm in [5].

For the molecule `CN(C/C=C/C#CC(C)(C)C)Cc1cccc2ccccc12` [TERBINAFINE], the zone of inhibition at 100 µg/disc in [2] stood at 20 mm; in experiment [3], 30 mm; in experiment [4], 25 mm; in experiment [7] it was 35 mm; in experiment [8], 30 mm.
